Data set [1] in a line: Drug metabolism in human liver microsomes assessed as CYP450 mediated-O-demethylated 7-hydroxy-2-[4-(trideuteriomethoxy)phenyl]-5H-pyrazolo[4,3-c]quinolin-3-one metabolite formation after 60 mins by LC-MS analysis. The note with it: 1 h. The data set is classed as ADME. In a few lines: (§1)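 The 60-min samples from the human or mouse liver microsome incubations (10 µM compound, 0.5 mg/mL protein, NADPH regenerating system, 37 °C, pH 7.4) were run on LC-MS in SIM mode with dual ESI/APCI ionization. The method was calibrated to each component's retention time and mass, and the peak intensities of the parent and O-demethylated metabolites were measured.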
(Liver microsomes are a subcellular fraction often used to study metabolism.)

Data set [2] is described as follows: Drug metabolism in mouse liver microsomes assessed as CYP450 mediated-O-demethylated 7-hydroxy-2-[4-(trideuteriomethoxy)phenyl]-5H-pyrazolo[4,3-c]quinolin-3-one metabolite formation after 60 mins by LC-MS analysis. The note with it: 1 h. Format: ADME. In a few lines:
as §1

A short description of data set [3]: Drug metabolism in mouse liver microsomes assessed as CYP450 mediated-O-demethylated 7-hydroxy-2-(4-hydroxyphenyl)-2H-pyrazolo[4,3-c]quinolin-3(5H)-one metabolite formation after 60 mins by LC-MS analysis. The data set is classed as ADME. The note with it: 1 h. In a few lines: as §1
Another data set has as its system HEK-293T. Kind of data set: Cytotoxicity against HEK293T cells assessed as reduction in cell viability up to 400 uM after 48 hrs by CellTiter-Glo assay. The data set is classed as cell-based. The note with it: human. In short, it runs like this:
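HEK293T and HepG2 cells grown in high-glucose DMEM with non-essential amino acids, 10 mM HEPES, penicillin/streptomycin and 10% heat-inactivated FBS. Cells were harvested with trypsin and plated; compound was pin-transferred 3 h later. Incubation was 48 h, then CellTiter-Glo luminescence was read. Controls were DMSO (negative) and a cytotoxic aminoketone (positive). Quadruplicates, three independent runs, normalized to controls, nonlinear regression.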
(In ATP-based viability assays light output follows the ATP content of the culture.)

Data set [4] relates to Mus musculus. Kind of data set: Neurotoxicity in Swiss Webster mouse assessed as induction of motor impairment at 40 mg/kg administered via oral gavage measured after 10 to 60 mins by rotarod method. The data set is classed as toxicity, organism-based. The note with it: in vivo. In short, it runs like this:
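Female mice were given a single oral gavage dose of 40 mg/kg, either in 50% PBS/40% propylene glycol/10% DMSO or, for poorly soluble compounds, in 2% polyethylene glycol plus 2.5% hydroxymethyl cellulose. Rotarod performance was tested 10, 30 and 60 min after dosing, with diazepam 5 mg/kg as positive control.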
Background: The rotarod test checks motor coordination on a turning rod.

For data set [5], the system named is Rattus norvegicus. Kind of data set: Toxicity in Wistar rat assessed as total distance traveled at 10 mg/kg, ip administered for 45 mins by cued water-maze method (reference value: 8.04 +/- 1.16 meter). The data set is classed as organism-based. The note with it: in vivo, 0.75 h.
Data set [6] has as its system Rattus norvegicus. Kind of data set: Toxicity in Wistar rat assessed as average swim speed at 10 mg/kg, ip administered for 45 mins by cued water-maze apparatus method (reference value: 0.21 +/- 0.01 meter/s). The data set is classed as organism-based. The note with it: in vivo, 0.75 h.
Data set [7] relates to Rattus norvegicus. Kind of data set: Hyperlocomotor activity in Wistar rat assessed as total distance travelled at 10 mg/kg, ip after 60 mins. The data set is classed as ADME, organism-based. The note with it: in vivo, 1 h.
In data set [8] the test system is Mus musculus. Kind of data set: Hyperlocomotor activity in C57BL/6 mouse assessed as total distance travelled at 3 to 10 mg/kg, ip after 60 mins in presence of diazepam. Format: ADME, organism-based. The note with it: in vivo, 1 h.
Data set [9] addresses Voltage-gated inwardly rectifying potassium channel KCNH2 (Homo sapiens, UniProt Q12809). Kind of data set: Displacement of [3H]-dofetilide from human ERG expressed in HEK cell membranes at >10 uM after 60 to 90 mins by scintillation counting.
For a further data set, the system named is Brain. Kind of data set: Fraction unbound in Wistar rat brain at 10 mg/kg, ip administered as single dose measured at 5 to 720 mins post dose by HPLC-MS/MS analysis. The data set is classed as ADME, organism-based. The note with it: in vivo. In a few lines: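 Free fraction in rat plasma and brain tissue was measured in vitro by rapid equilibrium dialysis. Exposure came from male Wistar rats (250-350 g) given a single 10 mg/kg IP dose, as a 5 mg/ml suspension in 85% water, 14% propylene glycol and 1% Tween 80. Three rats per time point (5–720 min); brain analysed by HPLC-MS/MS after solid-phase extraction.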

The test system of data set [10] is Mus musculus. Kind of data set: Neurotoxicity in Swiss Webster mouse assessed as induction of motor impairment at 55 mg/kg administered via oral gavage measured after 10 to 60 mins by rotarod method. The data set is classed as toxicity, organism-based. The note with it: in vivo.
Another data set deals with Liver. Kind of data set: Half life in mouse liver microsomes at 10 uM by LC-MS/MS analysis. Format: ADME, microsome. In short, it runs like this: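 Compound at 10 μM final was preincubated 5 min at 37 °C with NADPH regenerating system in phosphate buffer, pH 7.4. Human or mouse liver microsomes (0.5 mg/mL protein) were added to start the reaction. Samples were taken at 0 (no microsomes) and 10–60 min and measured by LC-MS/MS against an internal standard. Half-life = 0.693/k, with k the slope of ln peak-area ratio versus time. Three experiments, each in duplicate.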

Data set [11] can be described thus: Aqueous solubility of the compound in DI water at pH 7 after 2 hrs by LC-MS analysis. The data set is classed as physicochemical. The note with it: buffer, pH 7, 2 h. In a few lines: (§2)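 10 mg compound dissolved in 2 mL DMAC; 10 μL of this added to 2 mL DI water (pH 7, sonicated) or 2 mL 0.01 M aq HCl (pH 2), held 2 h at 37 °C. Filtered through 0.45 micron filter, then quantified by LC-MS in SIM mode against calibration curves of standards in DMAC (n = 5); n=3.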

A short description of data set [12]: Solubility of the compound in 0.01M HCl at pH 2 after 2 hrs by LC-MS analysis. The data set is classed as physicochemical. The note with it: buffer, pH 2, 2 h. In a few lines:
as §2

Data set [13] deals with GABA-A receptor; alpha-6/beta-3/gamma-2 (Homo sapiens) (UniProt P18507+P28472+Q16445). Kind of data set: Positive allosteric modulation of GABA-A receptor alpha6beta3gamma2 (unknown origin) expressed in Xenopus laevis oocytes assessed as potentiation of EC3 GABA induced currents at 30 uM at -60 mV holding potential by electrophysiological method relative to GABA. The data set is classed as cell-based. In short, it runs like this: (§3)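 Stage 5–6 defolliculated Xenopus oocytes were injected with 2.5 ng total mRNA per oocyte: α1, α2, α3 or α5 with β3 and γ2 at 1:1:5, and α4 or α6 with β3 and γ2 at 3:1:5. Oocytes were kept ≥36 h at 18 °C in NDE medium before recording. Compounds were co-applied with GABA titrated to EC3-5 for each oocyte. Curves were fitted with the Hill equation; mean ± SEM from ≥3 oocytes across two batches.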

Data set [14] deals with GABA A receptor alpha-4/beta-3/gamma-2 (Homo sapiens) (UniProt P18507+P28472+P48169). Kind of data set: Positive allosteric modulation of GABA-A receptor alpha4beta3gamma2 (unknown origin) expressed in Xenopus laevis oocytes assessed as potentiation of EC3 GABA induced currents up to 1 uM at -60 mV holding potential by electrophysiological method relative to GABA. The data set is classed as cell-based. In short, it runs like this:
as §3

For data set [15], the species on record is Rattus norvegicus. Kind of data set: Displacement of [3H]-flunitrazepam from rat brain GABA-A receptor benzodiazepine site […] at 10 uM after 60 to 90 mins by scintillation counting.
Data set [16] has as its target 5-hydroxytryptamine receptor 7 (Homo sapiens) (UniProt P34969). Kind of data set: Displacement of [3H]-LSD from human recombinant 5HT7 receptor expressed in HEK293 cells at 10 uM after 60 to 90 mins by scintillation counting. Format: cell-based.
The target in data set [17] is Mu-type opioid receptor (Homo sapiens) (UniProt P35372). Kind of data set: Displacement of [3H]-DAMGO from human recombinant MOR expressed in HEK293 cells at 10 uM after 60 to 90 mins by scintillation counting. Format: cell-based.
Chain of Mu-type opioid receptor (Homo sapiens) (P35372 whole entry): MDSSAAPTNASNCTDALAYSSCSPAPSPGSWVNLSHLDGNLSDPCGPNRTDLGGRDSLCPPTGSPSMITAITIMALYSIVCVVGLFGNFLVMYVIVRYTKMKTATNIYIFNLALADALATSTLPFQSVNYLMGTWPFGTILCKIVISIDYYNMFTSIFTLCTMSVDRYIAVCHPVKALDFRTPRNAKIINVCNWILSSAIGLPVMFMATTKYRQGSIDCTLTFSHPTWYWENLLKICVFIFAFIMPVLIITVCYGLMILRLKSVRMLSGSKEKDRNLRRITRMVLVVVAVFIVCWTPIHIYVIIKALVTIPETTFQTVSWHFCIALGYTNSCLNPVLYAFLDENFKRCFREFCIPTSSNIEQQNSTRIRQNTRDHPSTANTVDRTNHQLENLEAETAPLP

≈ marks a conversion by molar mass, not a printed value. Calls of active or inactive are those of the source. The rule behind the calls is not given here.

For orientation: solubility means the concentration that dissolves in the medium under given conditions. A lower solubility goes with a poorly soluble substance.

Chain of Voltage-gated inwardly rectifying potassium channel KCNH2 (Q12809 whole entry): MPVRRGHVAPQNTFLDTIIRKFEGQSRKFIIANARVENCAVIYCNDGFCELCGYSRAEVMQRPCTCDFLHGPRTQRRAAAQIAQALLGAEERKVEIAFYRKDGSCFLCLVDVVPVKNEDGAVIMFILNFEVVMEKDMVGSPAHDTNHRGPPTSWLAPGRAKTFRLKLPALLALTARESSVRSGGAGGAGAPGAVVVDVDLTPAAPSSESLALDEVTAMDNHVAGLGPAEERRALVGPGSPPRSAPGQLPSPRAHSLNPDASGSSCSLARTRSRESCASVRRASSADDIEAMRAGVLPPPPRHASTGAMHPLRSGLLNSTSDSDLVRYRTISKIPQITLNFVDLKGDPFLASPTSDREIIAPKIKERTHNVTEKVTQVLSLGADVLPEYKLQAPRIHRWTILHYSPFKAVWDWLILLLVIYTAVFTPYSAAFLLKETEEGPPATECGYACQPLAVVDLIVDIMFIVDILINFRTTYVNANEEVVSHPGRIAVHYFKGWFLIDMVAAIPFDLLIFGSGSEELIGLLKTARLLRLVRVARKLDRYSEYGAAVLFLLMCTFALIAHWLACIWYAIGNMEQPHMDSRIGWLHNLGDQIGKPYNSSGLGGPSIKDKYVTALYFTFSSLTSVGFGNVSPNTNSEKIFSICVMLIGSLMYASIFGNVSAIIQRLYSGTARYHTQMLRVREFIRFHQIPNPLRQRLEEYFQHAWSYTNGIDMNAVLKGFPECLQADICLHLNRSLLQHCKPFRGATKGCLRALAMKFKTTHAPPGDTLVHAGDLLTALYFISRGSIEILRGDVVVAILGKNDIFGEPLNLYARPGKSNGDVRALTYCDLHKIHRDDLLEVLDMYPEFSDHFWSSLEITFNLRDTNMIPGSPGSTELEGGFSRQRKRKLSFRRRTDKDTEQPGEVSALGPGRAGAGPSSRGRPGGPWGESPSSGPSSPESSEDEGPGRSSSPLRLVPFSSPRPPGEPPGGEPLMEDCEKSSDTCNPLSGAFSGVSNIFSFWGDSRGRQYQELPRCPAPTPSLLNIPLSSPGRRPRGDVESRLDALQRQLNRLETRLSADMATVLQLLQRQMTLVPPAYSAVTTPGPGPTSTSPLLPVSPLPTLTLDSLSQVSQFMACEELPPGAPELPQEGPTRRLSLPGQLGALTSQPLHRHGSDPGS
Chain of 5-hydroxytryptamine receptor 7 (Homo sapiens) (P34969 whole entry): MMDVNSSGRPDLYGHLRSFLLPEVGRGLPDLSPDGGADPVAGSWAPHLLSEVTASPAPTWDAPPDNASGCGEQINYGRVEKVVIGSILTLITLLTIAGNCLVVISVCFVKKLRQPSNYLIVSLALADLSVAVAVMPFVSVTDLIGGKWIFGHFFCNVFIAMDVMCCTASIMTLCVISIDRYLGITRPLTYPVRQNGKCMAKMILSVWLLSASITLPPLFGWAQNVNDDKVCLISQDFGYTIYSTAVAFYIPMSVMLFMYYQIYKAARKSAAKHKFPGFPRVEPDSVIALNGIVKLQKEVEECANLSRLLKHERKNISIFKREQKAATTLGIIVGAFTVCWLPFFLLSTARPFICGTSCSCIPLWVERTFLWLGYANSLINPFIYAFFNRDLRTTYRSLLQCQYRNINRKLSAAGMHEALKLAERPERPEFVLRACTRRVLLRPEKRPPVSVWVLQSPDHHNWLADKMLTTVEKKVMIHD

Turning to `[2H]C([2H])([2H])Oc1ccc(-n2nc3c4ccc(OC)cc4[nH]cc-3c2=O)cc1`, the Drug metabolism entry in [1], in data set [2] and in data set [3] was “Metabolite_Detected” in each case. In addition, the Activity entry in the data set on HEK-293T is “Non-Toxic”; in the data set with Mus musculus [4] it was “Non-Toxic”; in the data set with Rattus norvegicus [5] it was 11.01 m; in the data set on Rattus norvegicus [6], 0.2 meter/s; with Rattus norvegicus [7], “Toxic”; with Mus musculus [8], “Toxic”. Further, the Activity entry in the data set with Mus musculus [10] is recorded as “Non-Toxic”. The “inhibition (INH)” value in [9] was “Not Active”. In the data set with Brain, the Fu was found to be 0.194.

`COc1ccc(-n2nc3c4ccc(OC)cc4[nH]cc-3c2=O)cc1` gave a t1/2 with Liver of 3.2 h. The solubility was determined as 24.3 µM (≈ 7.81 µg/mL) in data set [11] and 27.8 µM (≈ 8.93 µg/mL) in data set [12]. Also, the Activity in data set [13] is 900%; in data set [14], less than 0%; in the data set with Mus musculus [4], “Non-Toxic”. Moreover, in data set [13] (tested as the 2H-labelled form), the outcome was inactive. Further, the inhibition entry (in the data set listed under Rattus norvegicus [15]; in data set [16]; in data set [17]) was “Active” in each case. Besides, in data set [9], the “inhibition (INH)” value is recorded as “Not Active”.

These data come from ChEMBL document CHEMBL4033790, “Design and Synthesis of Novel Deuterated Ligands Functionally Selective for the γ-Aminobutyric Acid Type A Receptor (GABAAR) α6 Subtype with Improved Metabolic Stability and Enhanced Bioavailability” (J Med Chem, 2018).
